Active and inactive are the calls of the source. The rule behind the calls is not given here.
What was measured:
Staphylococcus aureus [1] = assay: Antibacterial activity against Staphylococcus aureus SA1199 at 5 ug by disk diffusion method; conditions: read-out: IZ
Staphylococcus aureus [2] = assay: Antibacterial activity against Staphylococcus aureus SA1199B overexpressing NorA at 30 ug by disk diffusion method; type: functional; conditions: read-out: IZ
Outline: (§1)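 Agar diffusion on Mueller-Hinton agar (adjusted to 20 μg/ml Ca²⁺ and 10 μg/ml Mg²⁺), used plain or with the efflux inhibitor incorporated at the stated concentration. Disks were 5 μg for the fluoroquinolones and 30 μg for chloramphenicol. Plates were incubated overnight at 37°C, and inhibition zone diameters were measured. Values are means of at least three independent experiments.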

Staphylococcus aureus [3] = assay: Increase in 5 ug sparfloxacin antibacterial activity against Staphylococcus aureus SA1199B mutant overexpressing NorA at 128 ug/ml by disk diffusion method; type: functional
Outline: as §1

Staphylococcus aureus [4] = assay: Increase in 5 ug moxifloxacin antibacterial activity against Staphylococcus aureus SA1199B mutant overexpressing NorA at 128 ug/ml by disk diffusion method; type: functional
Outline: as §1

Staphylococcus aureus [5] = assay: Increase in 30 ug chloramphenicol antibacterial activity against Staphylococcus aureus SA1199B mutant overexpressing NorA at 128 ug/ml by disk diffusion method; type: functional
Outline: as §1

Staphylococcus aureus [6] = assay: Antibacterial activity against Staphylococcus aureus; type: functional
Outline: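 Tube broth dilution MIC against SA-1199 and NorA-overproducing SA-1199B in Mueller-Hinton broth with 20 μg/ml Ca²⁺ and 10 μg/ml Mg²⁺. Inoculum was a 4–5 h 37°C culture diluted 1/10 (≈10⁶ CFU/ml). Compound range was 512 to 1 μg/ml, dissolved in DMSO (final ≤4%).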

Staphylococcus aureus [7] = assay: Increase in 2 ug/ml Norfloxacin antibacterial activity against wild type Staphylococcus aureus SA1199 at 128 ug/ml by checker board method; type: functional
Staphylococcus aureus [8] = assay: Increase in 64 ug/ml Norfloxacin antibacterial activity against Staphylococcus aureus SA1199B mutant overexpressing NorA at 128 ug/ml by checker board method; type: functional
Staphylococcus aureus [9] = assay: Increase in 16 ug/ml Norfloxacin accumulation in wild type Staphylococcus aureus SA1199 at 128 ug/ml after 20 mins; type: functional
Outline: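 Mid-exponential SA-1199 cells were washed and resuspended in 50 mM sodium phosphate, pH 7.0. They were exposed at time zero to norfloxacin at one-quarter MIC, alone or with EPI at 128 μg/ml. At 5–20 min, cells were spun through silicone-paraffin oil into orthophosphoric acid. Lysate norfloxacin was measured by C18 HPLC with fluorescence detection (ex 240, em 280 nm) and normalized to BCA protein (ng/mg). Triplicate experiments, mean reported.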

Staphylococcus aureus [10] = assay: Increase in 16 ug/ml Norfloxacin accumulation in Staphylococcus aureus SA1199B mutant overexpressing NorA measured per mg of cell protein at 128 ug/ml after 5 mins; type: functional, organism-based
Outline: (§2)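 SA-1199B was grown to mid-exponential phase in MH broth (4–5 h, 37°C, shaken), then washed and resuspended in 50 mM sodium phosphate, pH 7.0. Cells got norfloxacin at one-quarter MIC, alone or with inhibitor at 128 μg/ml. At 5–20 min, cells were spun through silicone-paraffin oil into orthophosphoric acid. Norfloxacin was measured by HPLC fluorescence (ex 240/[…]) as ng/mg BCA protein. Means of triplicate experiments.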

Staphylococcus aureus [11] = assay: Increase in 5 ug Norfloxacin antibacterial activity against Staphylococcus aureus SA1199B mutant overexpressing NorA at 128 ug/ml by disk diffusion method; type: functional
Outline: as §1

Staphylococcus aureus [12] = assay: Increase in 5 ug ciprofloxacin antibacterial activity against Staphylococcus aureus SA1199B mutant overexpressing NorA at 128 ug/ml by disk diffusion method; type: functional
Outline: as §1

Staphylococcus aureus [13] = assay: Increase in 5 ug ofloxacin antibacterial activity against Staphylococcus aureus SA1199B mutant overexpressing NorA at 128 ug/ml by disk diffusion method; type: functional
Outline: as §1

Staphylococcus aureus [14] = assay: Increase in 5 ug levofloxacin antibacterial activity against Staphylococcus aureus SA1199B mutant overexpressing NorA at 128 ug/ml by disk diffusion method; type: functional
Outline: as §1

Staphylococcus aureus [15] = assay: Increase in 16 ug/ml Norfloxacin accumulation in Staphylococcus aureus SA1199B mutant overexpressing NorA measured per milligram of cell protein at 128 ug/ml after 20 mins; type: functional, organism-based
Outline: as §2

Staphylococcus aureus [16] = assay: Increase in 16 ug/ml Norfloxacin accumulation in Staphylococcus aureus SA1199B mutant overexpressing NorA at 128 ug/ml after 20 mins; type: functional
Outline: as §2

Staphylococcus aureus [17] = assay: Increase in 16 ug/ml Norfloxacin antibacterial activity against Staphylococcus aureus SA1199B mutant overexpressing NorA at 128 ug/ml after 24 hrs by time-kill curve method; type: functional, organism-based
Outline: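 Log-phase SA-1199B inoculum at 10⁶ CFU/ml in MH broth with norfloxacin 16 μg/ml plus inhibitor 128 μg/ml, 37°C. Viable counts were taken by dilution plating in triplicate on MH agar at 0, 2, 4, 8 and 24 h. Results are expressed as log percentage survival, means of three experiments. Sensitivity limit was 1 log₁₀ CFU/ml.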

Staphylococcus aureus [18] = assay: Increase in 5 ug levofloxacin antibacterial activity against Staphylococcus aureus SA1199B mutant overexpressing NorA at 32 ug/ml by disk diffusion method; type: functional
Outline: as §1

Staphylococcus aureus [19] = assay: Increase in 5 ug levofloxacin antibacterial activity against Staphylococcus aureus SA1199B mutant overexpressing NorA at 16 ug/ml by disk diffusion method; type: functional
Outline: as §1

Staphylococcus aureus [20] = assay: Increase in 5 ug ofloxacin antibacterial activity against Staphylococcus aureus SA1199B mutant overexpressing NorA at 32 ug/ml by disk diffusion method; type: functional
Outline: as §1

Staphylococcus aureus [21] = assay: Increase in 5 ug levofloxacin antibacterial activity against Staphylococcus aureus SA1199B mutant overexpressing NorA at 64 ug/ml by disk diffusion method; type: functional
Outline: as §1

Staphylococcus aureus [22] = assay: Increase in 5 ug sparfloxacin antibacterial activity against Staphylococcus aureus SA1199B mutant overexpressing NorA at 64 ug/ml by disk diffusion method; type: functional
Outline: as §1

Staphylococcus aureus [23] = assay: Increase in 5 ug sparfloxacin antibacterial activity against Staphylococcus aureus SA1199B mutant overexpressing NorA at 32 ug/ml by disk diffusion method; type: functional
Outline: as §1

Staphylococcus aureus [24] = assay: Increase in 5 ug sparfloxacin antibacterial activity against Staphylococcus aureus SA1199B mutant overexpressing NorA at 16 ug/ml by disk diffusion method; type: functional
Outline: as §1

Staphylococcus aureus [25] = assay: Increase in 5 ug moxifloxacin antibacterial activity against Staphylococcus aureus SA1199B mutant overexpressing NorA at 64 ug/ml by disk diffusion method; type: functional
Outline: as §1

Staphylococcus aureus [26] = assay: Increase in 5 ug moxifloxacin antibacterial activity against Staphylococcus aureus SA1199B mutant overexpressing NorA at 32 ug/ml by disk diffusion method; type: functional
Outline: as §1

Staphylococcus aureus [27] = assay: Increase in 5 ug moxifloxacin antibacterial activity against Staphylococcus aureus SA1199B mutant overexpressing NorA at 16 ug/ml by disk diffusion method; type: functional
Outline: as §1

Staphylococcus aureus [28] = assay: Increase in 30 ug chloramphenicol antibacterial activity against Staphylococcus aureus SA1199B mutant overexpressing NorA at 64 ug/ml by disk diffusion method; type: functional
Outline: as §1

Staphylococcus aureus [29] = assay: Increase in 30 ug chloramphenicol antibacterial activity against Staphylococcus aureus SA1199B mutant overexpressing NorA at 32 ug/ml by disk diffusion method; type: functional
Outline: as §1

Staphylococcus aureus [30] = assay: Increase in 30 ug chloramphenicol antibacterial activity against Staphylococcus aureus SA1199B mutant overexpressing NorA at 16 ug/ml by disk diffusion method; type: functional
Outline: as §1

Staphylococcus aureus [31] = assay: Increase in 5 ug Norfloxacin antibacterial activity against Staphylococcus aureus SA1199B mutant overexpressing NorA at 64 ug/ml by disk diffusion method; type: functional
Outline: as §1

Staphylococcus aureus [32] = assay: Increase in 5 ug Norfloxacin antibacterial activity against Staphylococcus aureus SA1199B mutant overexpressing NorA at 32 ug/ml by disk diffusion method; type: functional
Outline: as §1

Staphylococcus aureus [33] = assay: Increase in 5 ug Norfloxacin antibacterial activity against Staphylococcus aureus SA1199B mutant overexpressing NorA at 16 ug/ml by disk diffusion method; type: functional
Outline: as §1

Staphylococcus aureus [34] = assay: Increase in 5 ug ciprofloxacin antibacterial activity against Staphylococcus aureus SA1199B mutant overexpressing NorA at 64 ug/ml by disk diffusion method; type: functional
Outline: as §1

Staphylococcus aureus [35] = assay: Increase in 5 ug ciprofloxacin antibacterial activity against Staphylococcus aureus SA1199B mutant overexpressing NorA at 32 ug/ml by disk diffusion method; type: functional
Outline: as §1

Staphylococcus aureus [36] = assay: Increase in 5 ug ciprofloxacin antibacterial activity against Staphylococcus aureus SA1199B mutant overexpressing NorA at 16 ug/ml by disk diffusion method; type: functional
Outline: as §1

Staphylococcus aureus [37] = assay: Increase in 5 ug ofloxacin antibacterial activity against Staphylococcus aureus SA1199B mutant overexpressing NorA at 64 ug/ml by disk diffusion method; type: functional
Outline: as §1

Staphylococcus aureus [38] = assay: Increase in 5 ug ofloxacin antibacterial activity against Staphylococcus aureus SA1199B mutant overexpressing NorA at 16 ug/ml by disk diffusion method; type: functional
Outline: as §1

Row | SMILES | zone of inhibition at 5 µg/disc (Staphylococcus aureus [1]) [mm] | inhibition zone (IZ) (Staphylococcus aureus [3]) [mm] | inhibition zone (IZ) (Staphylococcus aureus [4]) [mm] | inhibition zone (IZ) (Staphylococcus aureus [5]) [mm] | MIC (Staphylococcus aureus [6]) [µg/mL] | MIC (Staphylococcus aureus [7]) [µg/mL] | MIC (Staphylococcus aureus [8]) [µg/mL] | Activity (Staphylococcus aureus [9]) [%] | Drug uptake (Staphylococcus aureus [10]) [ng/mg] | inhibition zone (IZ) (Staphylococcus aureus [11]) [mm] | inhibition zone (IZ) (Staphylococcus aureus [12]) [mm] | inhibition zone (IZ) (Staphylococcus aureus [13]) [mm] | inhibition zone (IZ) (Staphylococcus aureus [14]) [mm] | Drug uptake (Staphylococcus aureus [15]) [ng/mg] | Activity (Staphylococcus aureus [16]) [%] | inhibition zone (IZ) (Staphylococcus aureus [18]) [mm] | inhibition zone (IZ) (Staphylococcus aureus [19]) [mm] | inhibition zone (IZ) (Staphylococcus aureus [20]) [mm] | inhibition zone (IZ) (Staphylococcus aureus [21]) [mm] | inhibition zone (IZ) (Staphylococcus aureus [22]) [mm] | further results
1 | C[C@H]1COc2c(N3CCN(C)CC3)c(F)cc3c(=O)c(C(=O)O)cn1c23 [LEVOFLOXACIN] | 30 |  |  |  |  |  |  |  |  |  |  |  |  |  |  |  |  |  |  |  | 
2 | O=C(N[C@H](CO)[C@H](O)c1ccc([N+](=O)[O-])cc1)C(Cl)Cl [CHLORAMPHENICOL] |  |  |  |  |  |  |  |  |  |  |  |  |  |  |  |  |  |  |  |  | zone of inhibition at 30 µg/disc (Staphylococcus aureus [2]): 24 mm
3 | COc1ccc2[nH]c([S+]([O-])Cc3nc4cc(Cl)ccc4n4cccc34)nc2c1 (stereo not drawn) |  | 28 | 28 | 27 | > 512 | 1 | 4 | 10 | 270 | 18 | 25 | 26 | 27 | 400 | 40 |  |  |  |  |  | Activity (Staphylococcus aureus [17]): Active
4 | C[C@@H]1CN(c2c(F)c(N)c3c(=O)c(C(=O)O)cn(C4CC4)c3c2F)C[C@H](C)N1 [SPARFLOXACIN] | 30 |  |  |  |  |  |  |  |  |  |  |  |  |  |  |  |  |  |  |  | 
5 | COc1ccc2[nH]c([S+]([O-])Cc3ncc(C)c(OC)c3C)nc2c1 (stereo not drawn) [OMEPRAZOLE] |  | 28 | 30 | 25 | > 512 | 1 | 8 | 10 | 270 | 14 | 22 | 23 | 25 | 400 | 40 | 21 | 21 | 18 | 23 | 27 | inhibition zone (IZ) (Staphylococcus aureus [23]): 27 mm; inhibition zone (IZ) (Staphylococcus aureus [24]): 26 mm; inhibition zone (IZ) (Staphylococcus aureus [25]): 29 mm; inhibition zone (IZ) (Staphylococcus aureus [26]): 27 mm; inhibition zone (IZ) (Staphylococcus aureus [27]): 27 mm; inhibition zone (IZ) (Staphylococcus aureus [28]): 24 mm; inhibition zone (IZ) (Staphylococcus aureus [29]): 24 mm; inhibition zone (IZ) (Staphylococcus aureus [30]): 24 mm; inhibition zone (IZ) (Staphylococcus aureus [31]): 12 mm; inhibition zone (IZ) (Staphylococcus aureus [32]): 6 mm; inhibition zone (IZ) (Staphylococcus aureus [33]): 6 mm; inhibition zone (IZ) (Staphylococcus aureus [34]): 19 mm; inhibition zone (IZ) (Staphylococcus aureus [35]): 15 mm; inhibition zone (IZ) (Staphylococcus aureus [36]): 13 mm; inhibition zone (IZ) (Staphylococcus aureus [37]): 20 mm; inhibition zone (IZ) (Staphylococcus aureus [38]): 18 mm
6 | COC(=O)[C@H]1[C@H]2C[C@@H]3c4[nH]c5cc(OC)ccc5c4CCN3C[C@H]2C[C@@H](OC(=O)c2cc(OC)c(OC)c(OC)c2)[C@@H]1OC [RESERPINE] |  | 28 | 28 | 25 | > 512 | 1 | 8 | 10 | 270 | 13 | 22 | 21 | 24 | 400 | 40 | 24 | 22 | 19 | 24 | 27 | inhibition zone (IZ) (Staphylococcus aureus [23]): 27 mm; inhibition zone (IZ) (Staphylococcus aureus [24]): 27 mm; inhibition zone (IZ) (Staphylococcus aureus [25]): 28 mm; inhibition zone (IZ) (Staphylococcus aureus [26]): 28 mm; inhibition zone (IZ) (Staphylococcus aureus [27]): 28 mm; inhibition zone (IZ) (Staphylococcus aureus [28]): 25 mm; inhibition zone (IZ) (Staphylococcus aureus [29]): 24 mm; inhibition zone (IZ) (Staphylococcus aureus [30]): 24 mm; inhibition zone (IZ) (Staphylococcus aureus [31]): 12 mm; inhibition zone (IZ) (Staphylococcus aureus [32]): 12 mm; inhibition zone (IZ) (Staphylococcus aureus [33]): 9 mm; inhibition zone (IZ) (Staphylococcus aureus [34]): 20 mm; inhibition zone (IZ) (Staphylococcus aureus [35]): 18 mm; inhibition zone (IZ) (Staphylococcus aureus [36]): 16 mm; inhibition zone (IZ) (Staphylococcus aureus [37]): 20 mm; inhibition zone (IZ) (Staphylococcus aureus [38]): 19 mm
